Assay results from ChEMBL document CHEMBL1250442, “Inhibiting gene expression at transcription start sites in chromosomal DNA with antigene RNAs” (Nat Chem Biol, 2005).
Activity calls are given as the source filed them. The rule behind the calls is not given here.

Assays:
[1] = test system: T47D; experiment: Inhibition of PR-A gene expression in human T47D cells at 25 nM by syber green assay; assay type: functional
In short: (§1)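 T47D cells plated at 80,000/well without antibiotics two days before Oligofectamine transfection with agRNA duplex (25 or 100 nM final); medium changed at 24 h, harvest day 5 unless stated otherwise. TRIzol total RNA; PR mRNA by real-time PCR with SYBR Green: 50 °C 2 min, 95 °C 10 min, 40 cycles 95 °C 15 s/60 °C 1 min.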

[2] = test system: T47D; experiment: Inhibition of PR-B gene expression in human T47D cells at 25 nM by syber green assay; assay type: functional; in short: as §1
[3] = test system: T47D; experiment: Inhibition of PR-A gene expression in human T47D cells at 25 nM by syber green assay in presence of 10 nM estradiol; assay type: functional, cell-based
[4] = test system: T47D; experiment: Inhibition of PR-B gene expression in human T47D cells at 25 nM by syber green assay in presence of 10 nM estradiol; assay type: functional, cell-based
[5] = test system: T47D; experiment: Inhibition of PR-A mRNA gene expression in human T47D cells at 100 nM by syber green assay; assay type: functional; in short: as §1
[6] = test system: T47D; experiment: Inhibition of PR-B mRNA gene expression in human T47D cells at 100 nM by syber green assay; assay type: functional
In short: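 T47D cells in RPMI-1640 with 10% FBS, NEAA, insulin, 37 °C, 5% CO2. Plated two days before transfection without antibiotics. Oligofectamine-mediated duplex RNA transfection at 100 nM final, medium changed at 24 h, harvest five days post-transfection. Total RNA extracted with TRIzol. hPR mRNA quantified by SYBR Green qPCR: 50 °C 2 min, 95 °C 10 min, then 40 cycles of 95 °C 15 s / 60 °C 1 min.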

[7] = test system: T47D; experiment: Effect of DNA methylation at (-112) CpG site near PR-B transcription start site (-13) in human T47D cells by sodium bisulfite sequencing analysis; assay type: functional, cell-based
In short: (§2)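 T47D cells (RPMI-1640, 10% FBS, NEAA, insulin; 37 °C, 5% CO2) transfected with agRNA duplexes via Oligofectamine, medium changed at 24 h. Genomic DNA bisulphite-treated, regions around AR and hPR-B start sites PCR-amplified (HotStarTaq, 100 ng treated DNA), gel-purified, TOPO TA cloned; 5–15 colonies per plate miniprepped and sequenced.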

[8] = test system: T47D; experiment: Effect of DNA methylation at (-75) CpG site near PR-B transcription start site (-13) in human T47D cells by sodium bisulfite sequencing analysis; assay type: functional, cell-based; in short: as §2
[9] = test system: T47D; experiment: Effect of DNA methylation at (-46) CpG site near PR-B transcription start site (-13) in human T47D cells by sodium bisulfite sequencing analysis; assay type: functional, cell-based; in short: as §2
[10] = test system: T47D; experiment: Effect of DNA methylation at (-23) CpG site near PR-B transcription start site (-13) in human T47D cells by sodium bisulfite sequencing analysis; assay type: functional, cell-based; in short: as §2
[11] = test system: T47D; experiment: Effect of DNA methylation at (+20) CpG site near PR-B transcription start site (-13) in human T47D cells by sodium bisulfite sequencing analysis; assay type: functional, cell-based
In short: (§3)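 T47D cells grown in RPMI-1640 with 10% FBS, 0.5% NEAA, insulin and P/S at 37 °C, 5% CO2. They were plated at 80,000 cells/well 2 days before lipid transfection with 25 nM or 100 nM duplex, with medium changed at 24 h. Cells were harvested 5 days post-transfection. 100 ng bisulfite-treated DNA was PCR-amplified, and products were TA-cloned. 5–15 colonies per plate were sequenced.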

[12] = test system: T47D; experiment: Effect of DNA methylation at (+45) CpG site near PR-B transcription start site (-13) in human T47D cells by sodium bisulfite sequencing analysis; assay type: functional, cell-based; in short: as §2
[13] = test system: T47D; experiment: Effect of DNA methylation at (+107) CpG site near PR-B transcription start site (-13) in human T47D cells by sodium bisulfite sequencing analysis; assay type: functional, cell-based; in short: as §3
[14] = test system: T47D; experiment: Effect of DNA methylation at (+112) CpG site near PR-B transcription start site (-13) in human T47D cells by sodium bisulfite sequencing analysis; assay type: functional, cell-based; in short: as §3
[15] = test system: T47D; experiment: Effect of DNA methylation at (+125) CpG site near PR-B transcription start site (-13) in human T47D cells by sodium bisulfite sequencing analysis; assay type: functional, cell-based; in short: as §3
[16] = test system: T47D; experiment: Effect of DNA methylation at (+149) CpG site near PR-B transcription start site (-13) in human T47D cells by sodium bisulfite sequencing analysis; assay type: functional, cell-based; in short: as §3
[17] = test system: T47D; experiment: Effect of DNA methylation at (+162) CpG site near PR-B transcription start site (-13) in human T47D cells by sodium bisulfite sequencing analysis; assay type: functional, cell-based; in short: as §3
[18] = test system: T47D; experiment: Effect of DNA methylation at (+166) CpG site near PR-B transcription start site (-13) in human T47D cells by sodium bisulfite sequencing analysis; assay type: functional, cell-based; in short: as §3
[19] = test system: T47D; experiment: Effect of DNA methylation at (+173) CpG site near PR-B transcription start site (-13) in human T47D cells by sodium bisulfite sequencing analysis; assay type: functional, cell-based; in short: as §3
[20] = test system: T47D; experiment: Effect of DNA methylation at (+190) CpG site near PR-B transcription start site (-13) in human T47D cells by sodium bisulfite sequencing analysis; assay type: functional, cell-based; in short: as §3
[21] = test system: T47D; experiment: Effect of DNA methylation at (+216) CpG site near PR-B transcription start site (-13) in human T47D cells by sodium bisulfite sequencing analysis; assay type: functional, cell-based; in short: as §3
[22] = test system: T47D; experiment: Effect of DNA methylation at (+225) CpG site near PR-B transcription start site (-13) in human T47D cells by sodium bisulfite sequencing analysis; assay type: functional, cell-based; in short: as §3
[23] = test system: T47D; experiment: Effect of DNA methylation at (+267) CpG site near PR-B transcription start site (-13) in human T47D cells by sodium bisulfite sequencing analysis; assay type: functional, cell-based; in short: as §3
[24] = test system: T47D; experiment: Effect of DNA methylation at (+295) CpG site near PR-B transcription start site (-13) in human T47D cells by sodium bisulfite sequencing analysis; assay type: functional, cell-based; in short: as §3
[25] = test system: T47D; experiment: Effect of DNA methylation at (+319) CpG site near PR-B transcription start site (-13) in human T47D cells by sodium bisulfite sequencing analysis; assay type: functional, cell-based; in short: as §3
[26] = test system: T47D; experiment: Effect of DNA methylation at (+335) CpG site near PR-B transcription start site (-13) in human T47D cells by sodium bisulfite sequencing analysis; assay type: functional, cell-based; in short: as §3
[27] = test system: T47D; experiment: Effect of DNA methylation at (+337) CpG site near PR-B transcription start site (-13) in human T47D cells by sodium bisulfite sequencing analysis; assay type: functional, cell-based; in short: as §3
[28] = test system: T47D; experiment: Effect of DNA methylation at (+353) CpG site near PR-B transcription start site (-13) in human T47D cells by sodium bisulfite sequencing analysis; assay type: functional, cell-based; in short: as §3
[29] = test system: T47D; experiment: Effect of DNA methylation at (+356) CpG site near PR-B transcription start site (-13) in human T47D cells by sodium bisulfite sequencing analysis; assay type: functional, cell-based; in short: as §3
[30] = test system: T47D; experiment: Effect of DNA methylation at (+362) CpG site near PR-B transcription start site (-13) in human T47D cells by sodium bisulfite sequencing analysis; assay type: functional, cell-based; in short: as §3
[31] = test system: T47D; experiment: Effect of DNA methylation at (+379) CpG site near PR-B transcription start site (-13) in human T47D cells by sodium bisulfite sequencing analysis; assay type: functional, cell-based; in short: as §3
[32] = test system: T47D; experiment: Effect of DNA methylation at (+398) CpG site near PR-B transcription start site (-13) in human T47D cells by sodium bisulfite sequencing analysis; assay type: functional, cell-based; in short: as §3
[33] = test system: T47D; experiment: Effect of DNA methylation at (+41) CpG site near PR-B transcription start site (-13) in human T47D cells by sodium bisulfite sequencing analysis; assay type: functional, cell-based; in short: as §3

With `Cc1cn(CC(=O)N(CCNC(=O)CN(CCNC(=O)CN(CCNC(=O)CN(CCNC(=O)CN(CCNC(=O)CN(CCNC(=O)CN(CCNC(=O)CN(CCNC(=O)CN(CCNC(=O)CN(CCNC(=O)CN(CCNC(=O)CN(CCNC(=O)CN(CCNC(=O)CN(CCNC(=O)CN(CCNC(=O)CN(CCNC(=O)CN(CCNC(=O)CN(CCNC(=O)CN(CCNC(=O)CN(CCNC(=O)CN)C(=O)Cn2cnc3c(N)ncnc32)C(=O)Cn2cnc3c(N)ncnc32)C(=O)Cn2cnc3c(=O)[nH]c(N)nc32)C(=O)Cn2ccc(N)nc2=O)C(=O)Cn2ccc(=O)[nH]c2=O)C(=O)Cn2cnc3c(=O)[nH]c(N)nc32)C(=O)Cn2ccc(=O)[nH]c2=O)C(=O)Cn2ccc(N)nc2=O)C(=O)Cn2ccc(=O)[nH]c2=O)C(=O)Cn2cnc3c(=O)[nH]c(N)nc32)C(=O)Cn2cnc3c(=O)[nH]c(N)nc32)C(=O)Cn2ccc(N)nc2=O)C(=O)Cn2ccc(N)nc2=O)C(=O)Cn2cnc3c(N)ncnc32)C(=O)Cn2cnc3c(=O)[nH]c(N)nc32)C(=O)Cn2ccc(=O)[nH]c2=O)C(=O)Cn2ccc(N)nc2=O)C(=O)Cn2ccc(N)nc2=O)C(=O)Cn2cnc3c(N)ncnc32)CC(=O)NCCN(CC(=O)NCC(=O)O)C(=O)Cn2cc(C)c(=O)[nH]c2=O)c(=O)[nH]c1=O` as the compound, how does the inhibition at 0.025 µM [1] read?
The inhibition at 0.025 µM was 72%.

And the inhibition at 0.025 µM [2]?
Its inhibition at 0.025 µM is 80%.

What about the inhibition [3] of the same compound?
The inhibition was “Active”.

And the inhibition [4]?
The inhibition was “Active”.

What about the inhibition at 0.1 µM [5] of the same compound?
Its inhibition at 0.1 µM is 100%.

What about the inhibition at 0.1 µM [6] of the same compound?
Its inhibition at 0.1 µM is 100%.

And the Activity [7]?
The Activity was “inactive”.

What about the Activity [8] of the same compound?
The Activity was “inactive”.

What about the Activity [9] of the same compound?
Its Activity is “inactive”.

What about the Activity [10] of the same compound?
Its Activity is “inactive”.

What about the Activity [11] of the same compound?
The Activity was “inactive”.

And the Activity [12]?
Its Activity is “inactive”.

And the Activity [13]?
Its Activity is “inactive”.

What about the Activity [14] of the same compound?
The Activity was “inactive”.

What about the Activity [15] of the same compound?
Its Activity is “inactive”.

And the Activity [16]?
Its Activity is “inactive”.

What about the Activity [17] of the same compound?
Its Activity is “inactive”.

What about the Activity [18] of the same compound?
The Activity was “inactive”.

And the Activity [19]?
Its Activity is “inactive”.

And the Activity [20]?
The Activity was “inactive”.

What about the Activity [21] of the same compound?
The Activity was “inactive”.

And the Activity [22]?
The Activity was “inactive”.

And the Activity [23]?
The Activity was “inactive”.

And the Activity [24]?
Its Activity is “inactive”.

And the Activity [25]?
Its Activity is “inactive”.

And the Activity [26]?
Its Activity is “inactive”.

What about the Activity [27] of the same compound?
The Activity was “inactive”.

What about the Activity [28] of the same compound?
Its Activity is “inactive”.

And the Activity [29]?
The Activity was “inactive”.

What about the Activity [30] of the same compound?
Its Activity is “inactive”.

What about the Activity [31] of the same compound?
Its Activity is “inactive”.

What about the Activity [32] of the same compound?
The Activity was “inactive”.

What about the Activity [33] of the same compound?
Its Activity is “inactive”.
